Compound activity: PubChem, Johns Hopkins Ion Channel Center
TRPC4 potent: TRPC4 (mouse) allosteric potentiation; Q9QUQ5; HEK293 TRPC4beta/mu-opioid, DAMGO EC20, Fluo-4 Ca2+ flux; hits give high values; B-score at 10 µM; 310,000 compounds, 0.42% hits; AID 2227;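 active means B-score of calcium response area above 5 SD of library B-scores, with initial fluorescence ratio within 5 SD of library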
Target sequence (Q9QUQ5 whole entry, looked up): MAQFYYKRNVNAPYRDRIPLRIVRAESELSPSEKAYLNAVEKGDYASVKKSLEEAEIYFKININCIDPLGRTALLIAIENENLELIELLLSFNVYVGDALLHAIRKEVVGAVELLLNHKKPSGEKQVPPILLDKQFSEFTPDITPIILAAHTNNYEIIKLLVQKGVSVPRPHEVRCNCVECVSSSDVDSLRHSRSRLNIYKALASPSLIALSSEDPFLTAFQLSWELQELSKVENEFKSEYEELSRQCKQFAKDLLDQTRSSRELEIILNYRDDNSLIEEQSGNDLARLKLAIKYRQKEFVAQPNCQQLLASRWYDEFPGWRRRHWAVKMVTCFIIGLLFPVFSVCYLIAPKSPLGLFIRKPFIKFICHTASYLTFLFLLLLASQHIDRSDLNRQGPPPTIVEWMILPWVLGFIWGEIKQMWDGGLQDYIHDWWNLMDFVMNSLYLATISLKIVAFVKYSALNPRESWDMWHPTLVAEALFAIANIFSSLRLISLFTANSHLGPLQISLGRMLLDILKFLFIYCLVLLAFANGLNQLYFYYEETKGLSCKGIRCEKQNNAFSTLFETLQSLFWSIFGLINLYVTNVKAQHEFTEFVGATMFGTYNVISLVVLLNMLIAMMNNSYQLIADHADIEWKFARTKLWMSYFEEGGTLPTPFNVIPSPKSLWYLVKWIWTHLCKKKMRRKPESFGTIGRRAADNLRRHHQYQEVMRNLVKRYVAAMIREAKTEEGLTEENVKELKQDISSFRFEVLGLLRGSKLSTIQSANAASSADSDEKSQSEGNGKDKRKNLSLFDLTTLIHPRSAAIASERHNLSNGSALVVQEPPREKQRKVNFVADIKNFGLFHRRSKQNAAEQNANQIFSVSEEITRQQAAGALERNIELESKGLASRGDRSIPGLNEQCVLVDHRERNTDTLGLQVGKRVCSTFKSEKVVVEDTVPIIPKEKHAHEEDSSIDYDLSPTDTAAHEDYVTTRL
TRPC6 inh: blocks the mouse TRPC6 cation channel | Q61143 | HEK293-TRPC6, membrane potential dye, ACh-evoked depolarization; hits give low values | B-score at 10 µM | 310,000 compounds, 1.1% hits | AID 2553;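 active means B-score under library mean minus 3 SD, initial fluorescence not abnormally high, positive integrated signal ratio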;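 further: B-score derived from integrated fluorescence ratio over the kinetic read; more negative B-score means stronger inhibition of depolarization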
TRPC4 act: opens the mouse TRPC4 cation channel; Q9QUQ5; 310,000 compounds, 0.49% hits; AID 2237; HEK293 TRPC4beta/mu-opioid, Fluo4 calcium fluorescence; hits give high values; B-score at 10 µM;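 active means B-score above 5 SD of library B-scores, and initial fluorescence ratio not above library mean plus 5 SD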;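 further: positive B-score marks a calcium rise read as TRPC4 activation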
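system = HEK293 cells stably co-expressing mouse TRPC4beta and mu-opioid receptor | schedule = Fluo4 dye loading 45 min at room temperature, 110 s recording | measure = B-scored integrated calcium fluorescence ratio | signal = Fluo4 calcium-sensitive dye fluorescence, kinetic, 1 Hz baseline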
TRPC4 inh: blocks the mouse TRPC4 cation channel; HEK293 TRPC4beta/mu-opioid, DAMGO-evoked Fluo4 calcium flux; hits give low values; B-score at 10 µM; 300,000 compounds, 0.39% hits; AID 2247;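 active means B-score over 3 SD under the library average, no early fluorescence shift, positive overall ratio signal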
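System: stable TRPC4beta/mu-opioid receptor HEK293 cells; Dosing: single-point compound dosing; Measured by: Fluo4 Ca2+ flux fluorescence; Read-out basis: per-well B score of integrated baseline-normalized Fluo4 ratio.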
TRPC6 activator: activators of mouse TRPC6 channel | 310,000 compounds, 0.13% hits | B-score at 10 µM | HEK293-TRPC6 membrane potential dye fluorescence; hits give high values;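 active means B-score of the integrated fluorescence ratio above library mean plus 3 SD, and starting fluorescence ratio within library mean plus 5 SD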;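 further: higher score means more depolarization so channel activation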
TRPC4 sel inh 2: mouse TRPC4 off-target activity of TRPC6 inhibitors, second screen | HEK293 TRPC4/MOR, membrane potential dye fluorescence; channel activated by saturating DAMGO dose | shares compounds with TRPC6 inh | 920 compounds, 42% hits | inhibition, % at 10 µM;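 active means compounds whose fluorescence signal differed from control wells by over 3 SD, either direction, in both duplicate plates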
TRPC4 spec: tests whether TRPC6 inhibitors also affect mouse TRPC4 | shares compounds with TRPC6 inh | HEK293 TRPC4/mu-opioid, membrane potential fluorescence | activity change, negative = inhibition, % at 10 µM | 920 compounds, 61% hits | AID 2777;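 active means rise or fall in signal beyond 3 SD of buffer-only wells in both replicate plates, either sign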;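 further: integrated kinetic ratio of fluorescence range over baseline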
HEK293 MPD ctr 2-1: second check of TRPC6 inhibitor effects in parental HEK293 cells; shares compounds with TRPC6 inh; 920 compounds, 31% hits; parental HEK293 membrane potential dye fluorescence; maximal acetylcholine challenge after compound addition; signal change vs control, % at 10 µM;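 active means membrane potential signal moving either way by over 3 SD of the maximum-effect control, in both duplicate plates, meaning non-specific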
HEK293 MPD ctr-1: parental HEK293 nonspecific activity of TRPC6 inhibitors; 920 compounds, 60% hits; shares compounds with TRPC6 inh; membrane potential signal change, % at 10 µM; parental HEK293 membrane potential dye fluorescence; AID 2780;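 active means membrane potential signal shifting up or down by more than 3 SD of buffer-only wells, on both duplicate plates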
HEK293 MPD ctr-2: parental HEK293 nonspecific activity of TRPC6 modulators. membrane potential signal change, % at 10 µM. shares compounds with TRPC6 inh. AID 488924. membrane potential dye fluorescence. 2,400 compounds, 51% hits;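 active means membrane potential signal moves up or down beyond 5 SD from buffer-only wells, on both duplicate plates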
HEK293 MPD ctr 2-2: second counter-screen for TRPC6 modulators: effect in parental HEK293 cells; shares compounds with TRPC6 inh; inhibition, % at 10 µM; membrane potential dye fluorescence; after compound, maximal acetylcholine stimulation; 2,400 compounds, 14% hits; AID 488926;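 active means membrane potential signal drops by more than 5 SD from the mean control signal, in both duplicate plates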
TRPC4/MOR mod: mouse TRPC4 off-target activity of TRPC6 modulators; shares compounds with TRPC6 inh; HEK293 TRPC4/mu-opioid, membrane potential fluorescence; percent change from control (negative = decrease, positive = increase), % at 10 µM; 2,400 compounds, 69% hits; AID 488927;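 active means membrane potential signal moved up or down beyond 5 SD of buffer control wells, in both duplicate plates, actives on both sides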
TRPC4/MOR inh 2: second check of whether TRPC6 modulators also affect mouse TRPC4; HEK293 TRPC4/mu-opioid, membrane potential dye fluorescence; stimulated with maximal-effect DAMGO; shares compounds with TRPC6 inh; 2,400 compounds, 55% hits; inhibition, % at 10 µM;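 active means drop in membrane potential signal beyond 5 SD of the control wells in both duplicate plates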;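 further: TRPC4 counter screen for TRPC6 hits run under conditions tuned for TRPC6 not TRPC4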
TRPC6 inh conf: confirmation of mouse TRPC6 inhibitors. inhibition, % at 10 µM. 3,300 compounds, 43% hits. HEK293-TRPC6, membrane potential dye, ACh-evoked depolarization. shares compounds with TRPC6 inh. AID 488960;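 active means fluorescence ratio falls more than 5 SD below the full-stimulation control mean, in both duplicate runs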;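 further: integrated fluorescence ratio of peak minus minimum over baseline after agonist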
TRPC6 act confirm: mouse TRPC6 activator confirmation | shares compounds with TRPC6 inh | HEK293-TRPC6 membrane potential dye fluorescence, FDSS | activation, % at 10 µM | 2,800 compounds, 11% hits | AID 488961;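 active means ratio signal rise beyond 5 SD above unstimulated control wells' mean, seen in both duplicate runs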
Hits are given with their value. Sampled rows, rich in hits. Any-hit rate of the full collection: about 2.3%.

How did CCN(CC)C(=O)C1CCN(C(=O)c2oc3ccc(C)cc3c2C)CC1 do in these assays?
TRPC4 potent: inactive; TRPC6 inh: inactive; TRPC4 act: inactive; TRPC4 inh: inactive; TRPC6 activator: inactive

What do the screens show for `COc1ccc(N2C(=O)CSC2c2ccc([N+](=O)[O-])cc2)cc1` (stereo unspecified)?
TRPC4 potent: inactive; TRPC6 inh: inactive; TRPC4 act: inactive; TRPC4 inh: inactive; TRPC6 activator: inactive

What do the screens show for `Cc1cc(N2CCCC2)ccc1/C=C1\NC(=S)N(C)C1=O`?
TRPC4 potent: inactive; TRPC6 inh: inactive; TRPC4 act: 70; TRPC4 inh: inactive; TRPC6 activator: 52; HEK293 MPD ctr-2: inactive; HEK293 MPD ctr 2-2: inactive; TRPC4/MOR mod: 33%; TRPC4/MOR inh 2: inactive; TRPC6 inh conf: inactive; TRPC6 act confirm: 32%

How did CCOc1ccc(CNCCNC(=O)c2nonc2N)cc1 do in these assays?
TRPC4 potent: inactive; TRPC6 inh: inactive; TRPC4 act: inactive; TRPC4 inh: inactive; TRPC6 activator: inactive

How did COCCCNc1nc(-c2ccncc2)nc2ccccc12 do in these assays?
TRPC4 potent: inactive; TRPC6 inh: inactive; TRPC4 act: inactive; TRPC4 inh: inactive; TRPC6 activator: inactive

What do the screens show for `COc1ccc2c(c1)c(C(O)CN1CCC(Cc3ccccc3)CC1)c(C)n2C` (stereo unspecified)?
TRPC4 potent: inactive; TRPC6 inh: -11.5; TRPC4 act: inactive; TRPC4 inh: inactive; TRPC6 activator: inactive; TRPC4 sel inh 2: 26.0%; TRPC4 spec: -12.6%; HEK293 MPD ctr 2-1: inactive; HEK293 MPD ctr-1: -221.0%; TRPC6 inh conf: 77.8%; TRPC6 act confirm: inactive

How did O=C(NNS(=O)(=O)c1ccc2ccccc2c1)C1CCN(Cc2ccccc2)CC1 do in these assays?
TRPC4 potent: inactive; TRPC6 inh: -18; TRPC4 act: inactive; TRPC4 inh: inactive; TRPC6 activator: inactive; TRPC4 sel inh 2: inactive; TRPC4 spec: 4.8%; HEK293 MPD ctr 2-1: 0.0%; HEK293 MPD ctr-1: 5.2%; TRPC6 inh conf: 83%

How did Cc1cccc(OCC(=O)O/N=C(\N)c2ccc(Br)cc2)c1 do in these assays?
TRPC4 potent: inactive; TRPC6 inh: inactive; TRPC4 act: inactive; TRPC4 inh: inactive; TRPC6 activator: inactive

How did CCCCCOC(=O)c1ccc(NC(=O)c2ccco2)cc1 do in these assays?
TRPC4 potent: inactive; TRPC6 inh: -13.2; TRPC4 act: inactive; TRPC4 inh: inactive; TRPC6 activator: inactive; TRPC4 sel inh 2: inactive; TRPC4 spec: inactive; HEK293 MPD ctr 2-1: inactive; HEK293 MPD ctr-1: inactive; TRPC6 inh conf: inactive; TRPC6 act confirm: inactive

How did Cc1cc([N+](=O)[O-])c(C)cc1-c1ccc(/C=N/n2cnnc2)o1 do in these assays?
TRPC4 potent: inactive; TRPC6 inh: -5.8; TRPC4 act: inactive; TRPC4 inh: inactive; TRPC6 activator: inactive; HEK293 MPD ctr-2: -108%; HEK293 MPD ctr 2-2: inactive; TRPC4/MOR mod: -23%; TRPC4/MOR inh 2: 34%; TRPC6 inh conf: inactive; TRPC6 act confirm: inactive

Results for Brc1ccc(-c2c[n+]3c(n2-c2ccccc2)SCC3)cc1 ?
TRPC4 potent: inactive; TRPC6 inh: -7.24; TRPC4 act: inactive; TRPC4 inh: inactive; TRPC6 activator: inactive; TRPC4 sel inh 2: inactive; TRPC4 spec: -14.9%; HEK293 MPD ctr 2-1: -20.5%; HEK293 MPD ctr-1: -228.5%; TRPC6 inh conf: inactive; TRPC6 act confirm: inactive

Results for CCCC(O)(CCN1CCOCC1)c1ccc(Br)cc1 (stereo unspecified) ?
TRPC4 potent: inactive; TRPC6 inh: -7.5; TRPC4 act: inactive; TRPC4 inh: -6; TRPC6 activator: inactive; TRPC4 sel inh 2: 76%; TRPC4 spec: 4.2%; HEK293 MPD ctr 2-1: inactive; HEK293 MPD ctr-1: 3.6%; TRPC6 inh conf: inactive; TRPC6 act confirm: inactive

How did C/C(=N\NC(=O)C1CCCC1)c1ccc(Cl)cc1 do in these assays?
TRPC4 potent: inactive; TRPC6 inh: inactive; TRPC4 act: inactive; TRPC4 inh: inactive; TRPC6 activator: inactive

What do the screens show for `O=C(NCc1ccccn1)C1CC(c2ccccc2O)=NO1` (stereo unspecified)?
TRPC4 potent: inactive; TRPC6 inh: -5.4; TRPC4 act: inactive; TRPC4 inh: inactive; TRPC6 activator: inactive; HEK293 MPD ctr-2: inactive; HEK293 MPD ctr 2-2: inactive; TRPC4/MOR mod: inactive; TRPC4/MOR inh 2: inactive; TRPC6 inh conf: inactive; TRPC6 act confirm: inactive

How did CC(C)(CC(=O)O)CC(=O)N1CCN(c2nc3cc(Cl)ccc3s2)CC1 do in these assays?
TRPC4 potent: inactive; TRPC6 inh: inactive; TRPC4 act: inactive; TRPC4 inh: inactive; TRPC6 activator: inactive

How did Cc1ccccc1/C=N/Nc1nc2ccccc2[nH]1 do in these assays?
TRPC4 potent: inactive; TRPC6 inh: inactive; TRPC4 act: inactive; TRPC4 inh: inactive; TRPC6 activator: inactive

How did CC(C)Cc1csc(NC(=O)c2ccccc2Cl)c1C(=O)O do in these assays?
TRPC4 potent: inactive; TRPC6 inh: inactive; TRPC4 act: inactive; TRPC4 inh: inactive; TRPC6 activator: inactive
